Assay results taken from ChEMBL document CHEMBL1145999, “Synthesis and Ca2+-mobilizing activity of purine-modified mimics of adenophostin A: a model for the adenophostin-Ins(1,4,5)P3 receptor interaction” (J Med Chem, 2003).
pEC50: −log10 of the molar value.

How the values were obtained:
[1] = organism: Rattus norvegicus; assay: The % of actively accumulated [Ca2+] released by a maximally effective concentration of the compound; assay type: functional
Summary of the method: (§1)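 Permeabilized rat hepatocytes loaded with 45Ca2+ to steady state for 5 min at 37 °C in cytosol-like medium (pH 7.0, free Ca2+ 200 nM) with ATP 1.5 mM, creatine phosphate/creatine phosphokinase and FCCP 10 µM. Thapsigargin 1.25 µM added; 30 s later, agonist for 60 s; store 45Ca2+ measured by rapid filtration. Four-parameter logistic fit gave maximal response, EC50, Hill slope. Means ± SEM.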

[2] = organism: Rattus norvegicus; assay: Effective concentration causing half-maximal [Ca2+] release in rat hepatocytes; assay type: functional; conditions: Hepatocyte; summary of the method: as §1
[3] = Hill coefficient was determined; assay type: functional; summary of the method: as §1
[4] = organism: Rattus norvegicus; assay: Potency for [Ca2+] release in rat hepatocytes with respect to compound 2; conditions: Hepatocyte

SMILES | Max response [1] [%] | pEC50 [2] | Hill slope [3] | relative potency [4]
CNc1nc(OC)nc2c1ncn2C1O[C@H](CO)[C@H](O[C@@H]2OC(CO)[C@H](OP(=O)(O)O)C(OP(=O)(O)O)[C@@H]2O)[C@@H]1OP(=O)(O)O (some centres not stated) | 34 | 7.09 | 8.8 | 0.17
COc1ncnc2c1ncn2C1O[C@H](CO)[C@H](O[C@@H]2OC(CO)[C@H](OP(=O)(O)O)C(OP(=O)(O)O)[C@@H]2O)[C@@H]1OP(=O)(O)O (some centres not stated) | 34 | 7.72 | 3.8 | 0.57
Nc1ncnc2c1ncn2C1O[C@H](CO)[C@H](O[C@@H]2OC(CO)[C@H](OP(=O)(O)O)C(OP(=O)(O)O)[C@@H]2O)[C@@H]1OP(=O)(O)O (some centres not stated) | 35 | 7.85 | 2.4 | 1
O=P(O)(O)OC1[C@@H](OP(=O)(O)O)C(CO)O[C@@H](O[C@@H]2[C@H](OP(=O)(O)O)C(n3cnc4c(NC5CCCC5)ncnc43)O[C@@H]2CO)[C@H]1O (some centres not stated) | 35 | 7.89 | 2.2 | 0.77
CN(C)c1ncnc2c1ncn2C1O[C@H](CO)[C@H](O[C@@H]2OC(CO)[C@H](OP(=O)(O)O)C(OP(=O)(O)O)[C@@H]2O)[C@@H]1OP(=O)(O)O (some centres not stated) | 39 | 7.72 | 2.1 | 0.82
O=P(O)(O)O[C@@H]1[C@H](O)[C@H](O)[C@@H](OP(=O)(O)O)[C@H](OP(=O)(O)O)[C@H]1O [INS(1,4,5)P3] | 35 | 6.73 | 2.3 | 0.08
CNc1ncnc2c1ncn2C1O[C@H](CO)[C@H](O[C@@H]2OC(CO)[C@H](OP(=O)(O)O)C(OP(=O)(O)O)[C@@H]2O)[C@@H]1OP(=O)(O)O (some centres not stated) | 37 | 7.89 | 2.1 | 0.8
O=P(O)(O)OC1[C@@H](OP(=O)(O)O)C(CO)O[C@@H](O[C@@H]2[C@H](OP(=O)(O)O)C(n3cnc4c(NC5CCCCC5)ncnc43)O[C@@H]2CO)[C@H]1O (some centres not stated) | 45 | 7.60 | 2.3 | 0.56
